Source: PubChem (Broad Institute)
Compounds with a hit are over-represented: about 2% of the library has one in this group of screens.
CAL PDZ FP-1 – human CAL PDZ-peptide interaction inhibition | actives 0.02% (n = 330,000) | Q9HD26 | purified CAL PDZ, TMR-peptide fluorescence polarization, 1 h | inhibition, % at 20 µM;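 active = highest replicate inhibition of at least 40%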;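 also: plate controls were DMSO neutral control wells for no effect and unlabeled competitor peptide control wells for full effect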
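material = purified tagged CAL PDZ domain construct (CerCALP) | buffer or medium = sodium phosphate/NaCl buffer pH 7.4 with TCEP, IgG, Thesit | reagent = TMR-labelled reporter peptide T*-PRC34 bound in PDZ groove | incubation = 1 h room-temperature incubation prior to read | measured by = fluorescence polarization (mP) | evaluation = percent inhibition from loss of millipolarization | control set = unlabelled peptide and DMSO controls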
Statin myotox sup – protects C2C12 myotubes from simvastatin toxicity | ATP luminescence, 48 h; scaled: DMSO 0, geranylgeraniol control 100 | rescue of ATP level, % at 7.49 µM | actives 0.78% (n = 330,000);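 active = mean ATP rescue above about 67%, or every replicate alone reaching that limit, limit read from the data, passing the limit was not always enough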;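 also: myotubes were challenged with 10 µM simvastatin during compound exposure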
dFosB activator – mouse delta FosB homodimer activation. actives 0.99% (n = 340,000). activation, % at 25 µM. purified delta FosB, TAMRA-CDK5 oligo fluorescence polarization; percent of positive-control signal above neutral wells. P13346. AID 493131;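 active = mean activation above about 17%, with every replicate also reaching it, limit read from the data, passing the limit was not always enough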
Target sequence (P13346 whole entry, looked up): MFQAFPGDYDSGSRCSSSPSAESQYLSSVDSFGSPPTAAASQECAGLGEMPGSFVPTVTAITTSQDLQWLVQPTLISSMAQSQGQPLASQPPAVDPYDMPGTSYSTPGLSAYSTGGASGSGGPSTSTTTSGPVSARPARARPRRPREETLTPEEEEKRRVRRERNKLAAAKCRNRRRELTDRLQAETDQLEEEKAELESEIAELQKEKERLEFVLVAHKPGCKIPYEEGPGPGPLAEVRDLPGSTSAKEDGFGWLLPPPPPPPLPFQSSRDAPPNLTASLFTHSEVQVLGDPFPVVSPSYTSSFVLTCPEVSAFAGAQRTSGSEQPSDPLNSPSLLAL
S100A4 inh HTS – S100A4-myosin IIA interaction inhibition; P26447; S100A4/TAMRA-MyoIIA peptide fluorescence polarization; inhibition, % at 10.7 µM; actives 0.14% (n = 360,000); AID 652163;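 active = mean inhibition of at least 70% across replicates, with every replicate also reaching that level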
Target sequence (P26447 whole entry, looked up): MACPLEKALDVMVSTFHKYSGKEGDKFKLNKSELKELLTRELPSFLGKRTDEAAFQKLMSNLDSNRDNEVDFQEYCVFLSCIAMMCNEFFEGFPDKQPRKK
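Compound dosing: one dose per compound; test system: human S100A4 monomer with TAMRA-labelled myosin IIA peptide; probe or stimulus: TAMRA-labelled myosin IIA heavy-chain peptide probe, 5 nM; medium: HEPES buffer with Ca2+, pH 7.2; schedule: 5 min incubation before reading; benchmarks: neutral control DMSO, positive control TFP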
CAL PDZ FP-2 – CAL PDZ (human) peptide binding inhibition; Q9HD26; purified CAL PDZ, TMR-peptide fluorescence polarization, 1 h; inhibition, % at 24.9 µM; actives 0.92% (n = 300,000);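 active = mean inhibition of at least 30% with at least half of replicates also reaching 30%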;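 also: 0% = DMSO neutral control and 100% = excess unlabeled competitor peptide PRC23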
CDK5 inh – blocks human CDK5/p35 kinase activity | Q00535+Q15078 | Recombinant CDK5/p35, ADP-Glo luminescence, 60 min | inhibition, % at 10 µM | actives 0.01% (n = 330,000) | AID 488839;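 active = highest replicate inhibition of at least 50% and at least 75% of replicates reaching 50%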;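 also: plate controls were DMSO neutral control for no effect and GW8510 at 10 µM for full effect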
Active calls of the source: *; ? = inconclusive; . = not tested or not shown.

SMILES | CAL PDZ FP-1 | Statin myotox sup | dFosB activator | S100A4 inh HTS | CAL PDZ FP-2 | CDK5 inh
O=c1cc(-c2ccc(O)c(O)c2)oc2cc(O[C@@H]3O[C@H](CO)[C@@H](O)[C@H](O)[C@H]3O)cc(O)c12 | -1.0 | 5.2 | 18.7* | . | -4.2 | 2.9
C/C(=N\NC(=O)c1ccc2c(c1)OCO2)c1ccc2c(c1)OCO2 | -1.2 | -12.5 | -1.0 | -0.6 | 47.5* | 0.5
CCCC(=O)Nc1ccc2c(c1)C(=O)N(C)C[C@@H](OC)[C@H](C)CN(C(=O)CC)[C@H](C)CO2 | . | -1.2 | . | . | . | .
O=C(OCc1nc2ccccc2s1)c1ccccc1O | -0.2 | . | -10.3 | -3.7 | . | -0.3
Cc1ccc(N=Nc2ccc(O)c(/C=N\NC(=O)c3ccc(N)cc3)c2)cc1C | -3.2 | -1.8 | 46.8* | . | 0.3 | 0.8
CN1CCN(c2oc(-c3ccco3)nc2S(=O)(=O)c2ccccc2)CC1 | -0.2 | 19.6 | -3.8 | . | -1.0 | -1.6
Cc1cccnc1NC(=O)CSc1nnc(CNC(=O)c2cccc([N+](=O)[O-])c2)n1C | -1.9 | 7.1 | -7.2 | -0.8 | 42.4* | -0.6
CN(C)N1C(=O)CC(C)(c2ccc([N+](=O)[O-])cc2)C1=O (stereo unspecified) | 0.0 | 114.1* | 0.2 | -3.2 | -2.1 | -0.3
CCCCCCn1nc(C(=O)N(CCCC)c2c(N)n(CCC)c(=O)[nH]c2=O)c2ccccc2c1=O | 2.0 | 1.4 | -8.2 | -0.4 | 46.6* | -2.3
O=C1NC(=O)/C(=C\c2cn(Cc3ccccc3F)c3ccccc23)N1 | -0.2 | 0.3 | 1.4 | -0.8 | 59.1* | -1.9
CO[C@H]1CN(C)C(=O)c2ccc(NS(C)(=O)=O)cc2OC[C@@H](C)N(CC2CC2)C[C@H]1C | . | -9.7 | . | -10.9 | . | .
COc1ccc(-c2nn(C)c3sc(C(=O)NCCN(C)C)cc23)cc1OC | -2.5 | 10.9 | 50.6* | 4.2 | -2.7 | 0.6
Cc1cc(C)n2c(SCc3ccc(Br)cc3)nnc2n1 | . | . | . | 3.4 | . | .
O=C(NCCCN1CCN(c2ccccc2F)CC1)C1CC(=O)N(C2CCCC2)C1 (stereo unspecified) | -1.5 | 125.2* | -4.8 | -3.3 | . | -2.1
Cc1ccc(S(=O)(=O)N2CCOCC2)cc1NC(=O)COC(=O)/C=C/c1ccco1 | -0.4 | -4.3 | -16.8 | -3.4 | . | 1.8
CCOC(=O)C1CCN(C(=O)CCc2c(C)nc3cc(-c4ccc(OC)cc4OC)nn3c2C)CC1 | -1.9 | . | -15.2 | -2.3 | -2.9 | -0.3
COc1cc2c(ccc3cc(OC)c(OC)c(O)c32)cc1O | 1.4 | -9.9 | -14.8 | 12.0 | -1.5 | 80.6*
C[C@@H]1CN([C@H](C)CO)C(=O)Cc2cc(NC(=O)Cc3cn(C)c4ccccc34)ccc2O[C@H]1CN(C)S(=O)(=O)c1ccc(Cl)cc1 | . | 37.1 | . | . | . | .
Cc1cc(C)nc(NC(=O)Cc2ccc(Cl)cc2)c1 | -1.6 | -8.1 | -0.1 | -2.8 | 32.6* | 0.5
CCN1CCN(c2ncc3c(n2)CC(c2cc(OC)c(OC)c(OC)c2)CC3=O)CC1 (stereo unspecified) | -0.6 | . | 3.5 | . | 49.6* | -0.1
O=C(Nc1ccccn1)c1cc2cc([N+](=O)[O-])ccc2s1 | -1.2 | . | ? | 0.5 | . | -2.1
CCN1CCc2c(sc(NC(=O)Nc3ccc(Cl)c(Cl)c3)c2C(N)=O)C1 | -0.2 | 0.4 | 56.4* | -6.0 | -2.3 | 0.4
COc1ccc(/C(C)=N/NC(=O)c2ccncc2)cc1 | -0.2 | -7.4 | 4.5 | -4.2 | -3.5 | 1.5
Cc1c(NC(=O)CSc2ccccn2)c(=O)n(-c2ccccc2)n1C | -2.5 | 111.4* | -2.4 | . | -0.8 | -0.7
CCOCC(=O)NC1CCc2cc(OC(=O)COCC)c(OC)c(OC)c2-c2ccc(SC)c(=O)cc21 (stereo unspecified) | -0.5 | -23.5 | -8.7 | -0.4 | 34.1* | -0.9
SMILES | CAL PDZ FP-1 | Statin myotox sup | dFosB activator | S100A4 inh HTS | CAL PDZ FP-2 | CDK5 inh
Cc1ccc(S(=O)(=O)CCC(=O)Nc2cccc(S(=O)(=O)N3CCCCCC3)c2)cc1 | -1.4 | -6.0 | -4.0 | -2.2 | 31.9* | 0.3
CCCN(C(=O)Cc1coc2cc(C)c(C)cc12)c1c(N)n(Cc2ccccc2)c(=O)[nH]c1=O | -1.7 | . | 7.0 | -0.5 | 2.0 | 1.6
COc1ccc(Br)cc1/C=C/c1ccc2cccc(O)c2n1 | 0.4 | 67.5* | -5.5 | -3.0 | -3.8 | -0.7
CO[C@@H]1CN(C)C(=O)c2cc(NS(C)(=O)=O)ccc2OC[C@@H](C)N(Cc2nccs2)C[C@H]1C | . | 3.3 | . | 9.1 | . | .
O=C1CC2(CCCCC2)Oc2ccc(Cl)cc21 | 0.0 | 2.5 | 1.4 | -2.8 | -5.4 | -0.4
Clc1cccc(-c2nnc3n2CCCCC3)c1 | -1.8 | . | 1.3 | -2.6 | 6.6 | -1.0
Cc1cc(C)c(NC(=O)CN2C(=O)CC(C)S(=O)(=O)c3ccccc32)c(C)c1 (stereo unspecified) | 0.3 | -0.6 | -0.9 | 1.5 | . | 1.6
C[C@@H]1CN([C@H](C)CO)C(=O)Cc2cc(NS(=O)(=O)c3cn(C)cn3)ccc2O[C@H]1CN(C)Cc1ccc2c(c1)OCO2 | . | -6.6 | . | . | . | .
CC1=C(C#N)C(C)C2=C(CC(C)(C)CC2=O)N1 (stereo unspecified) | 0.8 | . | 3.5 | . | 0.1 | -0.9
O=C(N/N=C/c1ccccc1OC(=O)c1ccc2c(c1)OCO2)c1ccccc1 | -0.7 | . | 8.3 | 14.5 | -3.9 | -0.5
O=C(CCSc1ccc(Cl)cc1)c1ccco1 | -0.9 | 6.4 | -4.6 | 1.1 | 3.7 | 1.5
Cc1cnc(-c2nnc(N(C)C(=O)c3cccnc3)s2)cn1 | -0.6 | 107.5* | -8.6 | . | -6.5 | -0.4
COc1ccc(C(=O)O/N=C(\N)c2ccccc2)cc1OC | . | 7.6 | -6.4 | -1.5 | 42.9* | -0.8
COc1ccccc1/C=N/NC(=O)c1ccc2c(c1)OCO2 | . | -1.7 | -3.0 | -1.5 | 69.9* | -0.1
Cc1nn(CCC(=O)N2CCN(S(=O)(=O)c3ccc(Cl)cc3)CC2)c(C)c1C | -0.8 | -10.0 | -12.0 | -2.5 | -3.6 | -0.2
Cc1ccc(S(=O)(=O)Nc2ccc3c(c2)C(=O)N([C@H](C)CO)C[C@@H](C)[C@H](CN(C)S(C)(=O)=O)OCCCC[C@@H](C)O3)cc1 | . | . | . | 125.2* | . | .
COc1ccccc1OCC(=O)NNC(=O)C1CCN(c2ncnc3sc(C)c(C)c23)CC1 | -1.6 | -3.4 | -4.7 | -4.8 | -4.3 | 1.4
O=C(NC(C(=O)O)c1ccccc1)c1ccccc1 (stereo unspecified) | -1.0 | 18.8 | 5.2 | 11.9 | 0.0 | -0.6
CCCC(=O)Nc1ccc2c(c1)C(=O)N(C)C[C@@H](OC)[C@@H](C)CN(C(=O)c1ccccc1F)[C@@H](C)CO2 | . | 5.0 | . | 7.1 | . | .
CC(C)C(=O)Nc1nnc(S(=O)(=O)N(C)c2ccc(Cl)cc2)s1 | . | 7.7 | -1.9 | -1.1 | 44.9* | -0.1
COc1ccc(/C=C(\C#N)C(=O)OCC(=O)NCc2ccccc2Cl)cc1 | -2.4 | . | 1.6 | -3.4 | 2.0 | -0.8
Nc1ccn(CC(=O)N[C@H](CO)Cc2c[nH]c3ccccc23)c(=O)n1 | -0.5 | 124.4* | 3.1 | -0.4 | 0.0 | 0.3
